{"source": "paper PMC9065697", "about": "(RSC Advances, 2019)", "key": {"HT29 cells [1]": {"test_system": "HT29 cells", "assay": "Annexin V-GFP/PI costaining assay", "format": "cell-based, human", "settings": "0.5 μM for 10 min"}, "[2]": {"assay": "Solubility and aggregation state", "format": "physicochemical", "settings": "2 μM in DMF and in PBS with 0.01% Tween 80 (v/v); intense, sharp Q band at 672 nm (DMF) or 680 nm (PBS); UV-Vis"}, "HT29 cells [3]": {"test_system": "HT29 cells", "assay": "Photocytotoxicity, MTT assay", "format": "cell-based, human", "settings": "absence of light, both incubation conditions", "summary_of_the_method": "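HT29 cells (1 × 10^4 per well) were plated overnight. A DMSO stock of test compound was diluted in medium and applied for 10 min at 37 °C. Cells were rinsed with PBS, refed, and held 0 or 6 h with no red-light illumination. MTT (3 mg mL−1 in PBS) was added for 4 h, DMSO added, and A490 read. Viability is relative to compound-free control wells, averaged over 4 data points.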"}, "[4]": {"test_system": "HT29 human colorectal adenocarcinoma cells", "assay": "Cellular uptake by confocal fluorescence microscopy", "format": "cell-based", "settings": "2 μM for 10 min at 37 °C, then 6 h in drug-free medium at 4 °C", "summary_of_the_method": "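HT29 cells (about 2 × 10^5, RPMI with 10% FBS) were seeded on confocal dishes and left overnight at 37 °C, 5% CO2. They were exposed to 2 μM test compound for 10 min at 37 °C, washed three times with PBS, then held in drug-free medium for 6 h at 4 °C or 37 °C. Bright-field and fluorescence images were taken by confocal microscopy.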"}, "[5]": {"assay": "In vivo biodistribution by near-infrared fluorescence imaging", "parameters": "species or system mouse", "settings": "mouse, in vivo, iv, 20 nmol", "summary_of_the_method": "(§1)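 Female Balb/c nude mice (20–25 g) carried subcutaneous HT29 tumours on the back (about 1 × 10^7 cells in HBSS) grown to 60–100 mm3. They received 20 nmol test compound in water with 1% DMSO by tail-vein injection. NIR imaging (ex 680 nm, em ≥700 nm) ran from pre-dose to 48 h. At 48 h, tumour, heart, lung, spleen, kidney and liver were assayed for fluorescence per unit area and reported as tumour/organ ratio. Data are mean ± SD, n = 4.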"}, "[6]": {"test_system": "HT29 tumour-bearing nude mice", "assay": "In vivo biodistribution by near-infrared fluorescence imaging", "parameters": "species or system mouse", "settings": "20 nmol intravenous; for Fluorescence intensity in the tumour area over time: imaged over 48 h, four mice per conjugate", "summary_of_the_method": "as §1"}, "[7]": {"test_system": "A431 human epidermoid carcinoma cells", "settings": "read-out: IC50 (photocytotoxicity); cited from earlier work"}, "[8]": {"settings": "reference standard in DMF; cited from earlier work"}, "[9]": {"settings": "reference standard in DMF; cited from earlier work", "remark": "listed apart in the source"}}, "note": "Peptide text beside a SMILES is read from it. * marks the point of attachment. X1 = O=C(c1ccc(Oc2ccc3c4nc5nc(nc6[nH]c(nc7nc(nc([nH]4)c3c2)-c2ccccc2-7)c2ccccc62)-c2ccccc2-5)cc1)*", "data": [{"molecule": "N=C(N)NCCC[C@H](NC(=O)[C@@H](N)CCC(N)=O)C(=O)N[C@@H](Cc1c[nH]cn1)C(=O)N[C@@H](CCCCN)C(=O)N1CCC[C@H]1C(=O)N[C@@H](CCCNC(=N)N)C(=O)N[C@@H](CCC(=O)O)C(=O)NCC(=O)NCC(=O)NCC(=O)NCC(=O)N[C@@H](CO)C(=O)N[C@@H](CCCCNC(=O)c1ccc(Oc2ccc3c4nc5nc(nc6[nH]c(nc7nc(nc([nH]4)c3c2)-c2ccccc2-7)c2ccccc62)-c2ccccc2-5)cc1)C(N)=O", "note": "[compound 4] (H-QRHKPREGGGGSK(X1)-NH2)", "values": [{"measurement": "Cell-death pathway, PDT effect on the cell membrane", "setting": "HT29 cells [1]; irradiated immediately (λ > 610 nm, 18 mW cm^-2, 20 min)", "value": "cell necrosis"}, {"measurement": "Cell-death pathway, PDT effect after internalisation", "setting": "HT29 cells [1]; then 6 h post-incubation before irradiation (λ > 610 nm, 18 mW cm^-2, 20 min)", "value": "mainly through apoptosis"}, {"measurement": "Solubility and aggregation state from the Q band", "setting": "[2]", "value": "soluble and remained non-aggregated in both media"}, {"measurement": "Dark toxicity", "setting": "HT29 cells [3]", "value": "did not show significant dark toxicity"}, {"measurement": "Internalisation on post-incubation at 4 °C", "setting": "[4]", "value": "internalisation was not significant"}, {"measurement": "tissue to tissue ratio at 48 h", "setting": "[5]", "value": "< 1"}, {"measurement": "Fluorescence intensity in the tumour area over time", "setting": "[6]", "value": "increased along with time"}]}, {"molecule": "EPRQRHKGGGGSK [compound 5]", "values": [{"measurement": "Tumour selectivity (tumour/organ ratio) compared with conjugate 4", "setting": "[6]; ex vivo at 48 h, four mice", "value": "consistently lower for all the organs"}, {"measurement": "Fluorescence intensity in the tumour area over time", "setting": "[6]", "value": "remained weak throughout the period"}]}, {"molecule": "GYHWYGYTPQNVI [GE11 conjugate]", "values": [{"measurement": "IC50", "setting": "[7]", "value": 14, "unit": "µM"}]}, {"molecule": "[Zn+2].c1ccc2c(c1)-c1nc-2nc2[n-]c(nc3nc([n-]c4nc(n1)-c1ccccc1-4)-c1ccccc1-3)c1ccccc21", "note": "[ZnPc, zinc(II) phthalocyanine]", "values": [{"measurement": "Singlet oxygen quantum yield ΦΔ", "setting": "[8]", "value": 0.56}, {"measurement": "Fluorescence quantum yield ΦF", "setting": "[9]", "value": 0.28}]}]}
